Tests used:
Rattus norvegicus [1] = species: Rattus norvegicus; test: Compound was tested for 50% Inhibition of lipid peroxidation in rat brain homogenate; assay type: functional
Rattus norvegicus [2] = species: Rattus norvegicus; test: Relative efficacy gives an indication of the percent of viable cells (Rat cerebellar granule cells) at the maximal efficacious concentration of 0.6 uM; assay type: functional
Rattus norvegicus [3] = species: Rattus norvegicus; test: Ability to protect cerebellar granule cells (CGC) from iodoacetate (IAA)-induced toxicity; assay type: functional, cell-based
Rattus norvegicus [4] = species: Rattus norvegicus; test: Relative efficacy gives an indication of the percent of viable cells (Rat cerebellar granule cells) at the maximal efficacious concentration of 33.3 uM; assay type: functional
Rattus norvegicus [5] = species: Rattus norvegicus; test: Relative efficacy gives an indication of the percent of viable cells (Rat cerebellar granule cells) at the maximal efficacious concentration of 0.3 uM; assay type: functional
Rattus norvegicus [6] = species: Rattus norvegicus; test: Relative efficacy gives an indication of the percent of viable cells (Rat cerebellar granule cells) at the maximal efficacious concentration of 0.4 uM; assay type: functional
Rattus norvegicus [7] = species: Rattus norvegicus; test: Relative efficacy gives an indication of the percent of viable cells (Rat cerebellar granule cells) at the maximal efficacious concentration of 26.8 uM; assay type: functional
Rattus norvegicus [8] = species: Rattus norvegicus; test: Relative efficacy gives an indication of the percent of viable cells (Rat cerebellar granule cells) at the maximal efficacious concentration of 5.0 uM; assay type: functional
Rattus norvegicus [9] = species: Rattus norvegicus; test: Relative efficacy gives an indication of the percent of viable cells (Rat cerebellar granule cells) at the maximal efficacious concentration of 6 uM; assay type: functional
Rattus norvegicus [10] = species: Rattus norvegicus; test: Relative efficacy gives an indication of the percent of viable cells (Rat cerebellar granule cells) at the maximal efficacious concentration of 46.7 uM; assay type: functional
Outline: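 Rat cerebellar granule cells exposed to 30 µM iodoacetate for 30 min in physiological salt solution, which was then replaced with maintenance medium containing test compound. Viability was read 24 h later. Relative efficacy is the percent of viable cells at the maximal efficacious concentration.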

Rattus norvegicus [11] = species: Rattus norvegicus; test: Relative efficacy gives an indication of the percent of viable cells (Rat cerebellar granule cells) at the maximal efficacious concentration of 77.8 uM; assay type: functional

SMILES	IC50 (Rattus norvegicus [1]) [µM]	EC50 (Rattus norvegicus [3]) [µM]	further results
Cc1c(O)c(=O)ccn1CCCCc1cc(C(C)(C)C)c(O)c(C(C)(C)C)c1	2.9	0.6	Relative efficacy (Rattus norvegicus [2]): 0.7
COc1cc(CCn2ccc(=O)c(O)c2C)cc(OC)c1O	3.3	33.3	Relative efficacy (Rattus norvegicus [4]): 0.9
CCNCc1cc(C(C)(C)C)c(O)c(C(C)(C)C)c1	14.8	5	Relative efficacy (Rattus norvegicus [8]): 0.9
Cc1c(O)c(=O)ccn1C [DEFERIPRONE]	3.9	46.7	Relative efficacy (Rattus norvegicus [10]): 1
Cc1c(C)c2c(c(C)c1O)CCC(C)(C(=O)O)O2 (stereo not given) [TROLOX]	28.7	77.8	Relative efficacy (Rattus norvegicus [11]): 0.9

More lines, in order of falling IC50 (Rattus norvegicus [1]), values ahead:

IC50 (Rattus norvegicus [1]) [µM]	SMILES	EC50 (Rattus norvegicus [3]) [µM]	further results
5.9	Cc1cc(C(C)(C)C)c(O)c(C(C)(C)C)c1 [BUTYLATED HYDROXYTOLUENE]	6	Relative efficacy (Rattus norvegicus [9]): 0.9
2	COc1cc(CCCn2ccc(=O)c(O)c2C)cc(OC)c1O	26.8	Relative efficacy (Rattus norvegicus [7]): 0.8
1	Cc1c(O)c(=O)ccn1CCCc1cc(C(C)(C)C)c(O)c(C(C)(C)C)c1	0.3	Relative efficacy (Rattus norvegicus [5]): 0.8
0.4	Cc1c(O)c(=O)ccn1CCSc1cc(C(C)(C)C)c(O)c(C(C)(C)C)c1	0.4	Relative efficacy (Rattus norvegicus [6]): 0.6
0.3	Cc1c(O)c(=O)ccn1CCc1cc(C(C)(C)C)c(O)c(C(C)(C)C)c1	0.3	Relative efficacy (Rattus norvegicus [5]): 0.9
